Key:
Conditions in all cases: stereoisomer not certain
UniProt Q8VFP5 = target: T1, UniProt Q8VFP5
T1 sequence (whole entry): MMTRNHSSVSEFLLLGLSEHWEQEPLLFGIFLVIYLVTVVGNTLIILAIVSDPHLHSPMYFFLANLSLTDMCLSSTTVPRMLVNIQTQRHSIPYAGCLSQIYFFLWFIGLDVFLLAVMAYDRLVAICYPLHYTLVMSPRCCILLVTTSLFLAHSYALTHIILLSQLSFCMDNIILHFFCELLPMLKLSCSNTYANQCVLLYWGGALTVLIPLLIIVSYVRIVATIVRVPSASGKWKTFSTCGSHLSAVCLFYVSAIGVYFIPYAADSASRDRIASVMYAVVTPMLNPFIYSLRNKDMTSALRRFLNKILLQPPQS
Method in brief: (§1)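 Assay methods differ from source to source, frequently being transient luciferase assays in mammalian cell lines. For each receptor–molecule pair, the label responsive (active) applies when the original authors judged the measured signal statistically different from baseline, and non-responsive (inactive) applies otherwise.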

UniProt Q8VG01 = target: T2, UniProt Q8VG01
T2 sequence (whole entry): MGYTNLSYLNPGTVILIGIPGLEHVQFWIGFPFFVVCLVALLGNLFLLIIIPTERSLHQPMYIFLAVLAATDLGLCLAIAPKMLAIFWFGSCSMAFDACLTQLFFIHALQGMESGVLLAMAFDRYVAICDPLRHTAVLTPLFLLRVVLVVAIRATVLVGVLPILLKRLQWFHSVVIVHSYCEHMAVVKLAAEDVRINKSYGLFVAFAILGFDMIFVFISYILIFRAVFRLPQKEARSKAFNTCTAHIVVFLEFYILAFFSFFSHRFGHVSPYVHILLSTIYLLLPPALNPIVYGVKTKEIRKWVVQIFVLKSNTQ
Method in brief: as §1

UniProt Q8VG27 = target: T3, UniProt Q8VG27
T3 sequence (whole entry): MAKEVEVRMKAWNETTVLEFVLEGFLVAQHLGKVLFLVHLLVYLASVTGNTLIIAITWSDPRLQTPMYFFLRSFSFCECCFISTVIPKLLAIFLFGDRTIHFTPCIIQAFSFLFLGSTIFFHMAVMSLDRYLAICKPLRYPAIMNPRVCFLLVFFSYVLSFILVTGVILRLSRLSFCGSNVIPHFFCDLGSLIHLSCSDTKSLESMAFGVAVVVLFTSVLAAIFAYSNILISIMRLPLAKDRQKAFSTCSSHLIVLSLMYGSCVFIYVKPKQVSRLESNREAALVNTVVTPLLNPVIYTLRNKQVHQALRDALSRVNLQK
Method in brief: as §1

UniProt Q8VG53 = target: T4, UniProt Q8VG53
T4 sequence (whole entry): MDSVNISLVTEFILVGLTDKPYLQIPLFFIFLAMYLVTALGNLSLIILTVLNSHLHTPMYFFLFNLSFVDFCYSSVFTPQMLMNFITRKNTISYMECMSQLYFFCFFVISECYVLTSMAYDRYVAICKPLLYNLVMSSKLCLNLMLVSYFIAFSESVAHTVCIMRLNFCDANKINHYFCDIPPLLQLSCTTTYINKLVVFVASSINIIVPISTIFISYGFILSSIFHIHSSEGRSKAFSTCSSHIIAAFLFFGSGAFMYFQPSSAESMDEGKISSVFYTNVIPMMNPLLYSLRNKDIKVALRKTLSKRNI
Method in brief: as §1

UniProt Q8VG64 = target: T5, UniProt Q8VG64
T5 sequence (whole entry): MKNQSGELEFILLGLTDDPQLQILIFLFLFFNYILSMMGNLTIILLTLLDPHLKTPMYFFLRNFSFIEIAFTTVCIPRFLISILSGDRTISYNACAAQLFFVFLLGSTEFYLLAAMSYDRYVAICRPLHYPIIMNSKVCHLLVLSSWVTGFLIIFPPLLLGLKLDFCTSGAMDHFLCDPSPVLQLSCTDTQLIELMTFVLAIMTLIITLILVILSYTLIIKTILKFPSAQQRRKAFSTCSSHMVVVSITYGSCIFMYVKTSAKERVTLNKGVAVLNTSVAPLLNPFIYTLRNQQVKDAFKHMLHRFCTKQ
Method in brief: as §1

UniProt Q8VGB9 = target: T6, UniProt Q8VGB9
T6 sequence (whole entry): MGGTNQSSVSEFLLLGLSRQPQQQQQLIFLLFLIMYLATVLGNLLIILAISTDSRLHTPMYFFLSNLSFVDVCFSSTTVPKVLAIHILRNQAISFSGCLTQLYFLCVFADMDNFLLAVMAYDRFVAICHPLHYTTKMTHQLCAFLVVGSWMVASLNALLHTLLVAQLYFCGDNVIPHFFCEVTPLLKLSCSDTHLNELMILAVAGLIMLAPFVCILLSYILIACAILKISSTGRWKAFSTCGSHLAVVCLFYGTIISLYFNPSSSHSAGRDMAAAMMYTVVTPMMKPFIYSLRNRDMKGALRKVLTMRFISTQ
Method in brief: as §1

Measured: odorant receptor agonist call

CCSSCC
inactive: all assays above

C=C(CC)CCCC(C)(C)O
inactive: all assays above

COc1nccnc1C
inactive: all assays above

CCc1ccccc1O
inactive: all assays above

CC=C(C)C=O
inactive: all assays above

C=C(C)C1CCC(C)C(O)C1 (configuration not stated)
inactive: all assays above

OCCc1ccccc1
inactive: all assays above

CC1CC=CCCCCCCCCCC(=O)C1 (configuration not stated)
inactive: all assays above

CCC(C)c1nccnc1OC (configuration not stated)
inactive: all assays above

CSSCc1ccco1
active: UniProt Q8VG27
inactive: all other assays above

CCCCCCCOC(=O)C(C)C
inactive: all assays above

CCCCCCCCCCCO
inactive: all assays above

CCCCCCCCCCOC(C)=O
active: UniProt Q8VG27
inactive: all other assays above

OCC=Cc1ccccc1
inactive: all assays above

CCc1ccc(O)cc1
inactive: all assays above

CCCC(C)C(=O)OCC (configuration not stated)
inactive: all assays above

CCCCCCCCCC=CC=O
inactive: all assays above
